KLK7 zymogen act = proKLK7 zymogen activators, primary screen, biochemical, fluorescence intensity; Kallikrein-7 (Homo sapiens), P49862; purified proKLK7, EDANS-DABCYL substrate fluorescence; 100% is mature enzyme control, 0% vehicle; activation, % at 7 µM; 0.9% of 370,000 active; AID 652039, 2013;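 active = activation above the mean of all tested compounds plus 3 SD, computed per campaign excluding outliers beyond control limits, cut at about 13% in these data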
Target sequence (P49862 whole entry, looked up): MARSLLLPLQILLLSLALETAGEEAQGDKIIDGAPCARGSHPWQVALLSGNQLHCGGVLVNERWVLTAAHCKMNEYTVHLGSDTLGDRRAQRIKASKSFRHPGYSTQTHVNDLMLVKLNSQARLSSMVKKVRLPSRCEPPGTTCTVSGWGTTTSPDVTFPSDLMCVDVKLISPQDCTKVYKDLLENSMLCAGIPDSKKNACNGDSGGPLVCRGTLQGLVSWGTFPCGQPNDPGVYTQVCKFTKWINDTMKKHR
PLC-beta3 inh = human PLC-beta3 inhibitors, primary screen, biochemical, fluorescence; 1-phosphatidylinositol 4,5-bisphosphate phosphodiesterase beta-3 (Homo sapiens), Q01970; Purified PLC-beta3, fluorogenic substrate; inhibition, % at 12.2 µM; 0.18% of 370,000 active; AID 720704, 2013; in the data active = inhibition above about 11%;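 note: 0% = median of compound wells on plate and 100% = full blocker control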
NRP1-CendR mod = modulators of CendR peptide binding to NRP-1, primary screen, biochemical, fluorescence polarization, uHTS; FAM-RPARPAR peptide binding to NRP-1; inhibition, % at 25 µM; Neuropilin-1 (Homo sapiens), O14786; 0.85% of 360,000 active;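 active = inhibition or corrected inhibition above about 18%, plus a signal ratio from 0.5 to 1.5, limit read from the data, passing the limit was not always enough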
Tn6 DDE FP = inhibitors of Tn6 peptide binding to fibrin DD(E), primary screen, biochemical, fluorescence polarization, human fibrin, Tn6 probe | 0.21% of 370,000 active | inhibition, % at 8.3 µM | Fibrin DD(E) TRITC-Tn6 fluorescence polarization displacement | Fibrinogen beta chain (Homo sapiens), P02675 | AID 720509, 2013;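 active = inhibition above a per-campaign cutoff: mean of compounds within control limits plus 3 SD, cut at about 15% in these data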;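 note: 0% = median of all compound wells on the plate and 100% = blocking peptide control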
Target sequence (P02675 whole entry, looked up): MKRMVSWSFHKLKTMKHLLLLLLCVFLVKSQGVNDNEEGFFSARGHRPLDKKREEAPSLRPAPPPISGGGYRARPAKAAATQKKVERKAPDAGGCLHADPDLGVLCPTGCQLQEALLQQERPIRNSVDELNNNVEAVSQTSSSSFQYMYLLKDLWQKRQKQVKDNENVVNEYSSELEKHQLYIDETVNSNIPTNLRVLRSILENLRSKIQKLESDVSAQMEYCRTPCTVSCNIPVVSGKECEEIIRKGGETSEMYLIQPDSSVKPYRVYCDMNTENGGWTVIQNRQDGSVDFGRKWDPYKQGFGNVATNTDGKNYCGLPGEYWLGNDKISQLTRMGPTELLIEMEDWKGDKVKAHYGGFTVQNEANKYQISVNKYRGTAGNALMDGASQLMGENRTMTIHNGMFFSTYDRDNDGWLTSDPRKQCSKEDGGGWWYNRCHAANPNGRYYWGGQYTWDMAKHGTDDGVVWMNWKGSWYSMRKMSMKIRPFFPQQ
Tn7 DDE FP = inhibitors of Tn7 peptide binding to fibrin DD(E), primary screen, biochemical, fluorescence polarization, human fibrin, Tn7 probe | AID 720508, 2013 | inhibition, % at 8.3 µM | FP displacement of FITC-Tn7 peptide from fibrin DD(E); 0% = median of compound wells per plate | 0.13% of 370,000 active;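 active = inhibition above the mean of compounds falling within the control limits plus 3 SD of them, cut at about 14% in these data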;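 note: 0% = plate median of compound wells and 100% = 10 µM Aha-Tn7 peptide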
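Assay system: human fibrin DD(E). Input: DD(E) 2 µM final. Medium: Tris buffer with calcium and detergent, pH 7.8. Compound dosing: single point at 8.3 µM. Timing: 10 min plus 3 h, room temperature. Technique: fluorescence polarization of the labelled Tn7 tracer. Read-out: percent inhibition. Replicates: singlicate testing.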
PLC-gamma1 inh = PLC-gamma1 enzyme inhibitors, primary screen, biochemical, fluorescence, purified enzyme | 1-phosphatidylinositol 4,5-bisphosphate phosphodiesterase gamma-1 (Homo sapiens), P19174 | fluorogenic substrate | inhibition, % at 12.2 µM | 0.84% of 370,000 active | AID 720700, 2013; in the data active = inhibition above about 9.5%
KLK7 act conf = proKLK7 zymogen activators, confirmation, biochemical, fluorescence intensity, triplicate; 68% of 3,200 active; purified proKLK7, EDANS-DABCYL substrate fluorescence; scaled: vehicle 0, mature enzyme 100; AID 686949, 2013; shares compounds with KLK7 zymogen act; activation, % at 7 µM;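 active = activation, as change over the incubation, above the mean of all tested compounds plus 3 SD, cut at about 13% in these data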
EDANS-DABCYL int = EDANS-DABCYL substrate optical interference, artefact control for kallikrein-7 zymogen activator project, biochemical, fluorescence intensity, high throughput. AID 686952, 2013. 80% of 3,200 active. shares compounds with KLK7 zymogen act. no enzyme, 4 h; solvent 0%, active enzyme control 100%. activation, % at 7 µM;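 active = activation above the all-compound mean plus 3 SD, ignoring values outside control-based bounds, cut at about 4.8% in these data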;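 note: value is the 4 h activation minus the activation read at time zero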
Numbers without * were called inactive. Sampled rows, rich in hits. Any-hit rate of the full collection: about 3%.

What do the screens show for `CCOC(=O)c1cc2c(=O)n3ccccc3nc2n(CCCOC)c1=NC(=O)c1ccncc1`?
KLK7 zymogen act: 17.7*; PLC-beta3 inh: -378.3; NRP1-CendR mod: 4.6; Tn6 DDE FP: 7.6; Tn7 DDE FP: 3.5; PLC-gamma1 inh: -286.2; KLK7 act conf: 4.1; EDANS-DABCYL int: 3.7

How did Cc1oc2cc(O)ccc2c(=O)c1N1C(=O)c2ccccc2C1=O do in these assays?
KLK7 zymogen act: 343.8*; PLC-beta3 inh: -291.1; NRP1-CendR mod: -3.4; Tn6 DDE FP: -2.2; Tn7 DDE FP: -4.3; PLC-gamma1 inh: -206.7; KLK7 act conf: 297.5*; EDANS-DABCYL int: 301.0*

What do the screens show for `CCOC(=O)N1CCN(S(=O)(=O)c2ccc3c4c(cccc24)C(=O)N3)CC1`?
KLK7 zymogen act: 8.6; PLC-beta3 inh: inactive; NRP1-CendR mod: -6.6; Tn6 DDE FP: -0.3; Tn7 DDE FP: -3.6; PLC-gamma1 inh: inactive

Results for COc1ccc(/C=N/NC(=O)c2nnn(-c3nonc3N)c2-c2cccs2)c(OC)c1 ?
KLK7 zymogen act: 68.4*; PLC-beta3 inh: -125.8; NRP1-CendR mod: -3.2; Tn6 DDE FP: -9.0; Tn7 DDE FP: 1.1; PLC-gamma1 inh: -66.8; KLK7 act conf: -4.8; EDANS-DABCYL int: -20.7

How did COc1ccc2c(c1)O[C@@]1(CCCC[C@@H]1C)CC2=O do in these assays?
KLK7 zymogen act: 11.3; PLC-beta3 inh: -302.4; NRP1-CendR mod: -5.3; Tn6 DDE FP: 2.6; Tn7 DDE FP: 2.0; PLC-gamma1 inh: -226.8

What do the screens show for `CCOC(=O)c1sc2nc(N3CCOCC3)c3c(c2c1N)CCC3`?
KLK7 zymogen act: -70.2; PLC-beta3 inh: inactive; NRP1-CendR mod: -1.4; Tn6 DDE FP: -8.7; Tn7 DDE FP: -6.1; PLC-gamma1 inh: inactive

How did Nc1c(C(=O)NCCc2ccccc2)sc2nc(N3CCOCC3)c3c(c12)CCCC3 do in these assays?
KLK7 zymogen act: 151.9*; PLC-beta3 inh: inactive; NRP1-CendR mod: 7.0; Tn6 DDE FP: 8.3; Tn7 DDE FP: 3.2; PLC-gamma1 inh: inactive; KLK7 act conf: -18.8; EDANS-DABCYL int: -21.1

Results for Cc1ccc2nc(N3CCN(C(=O)CCCC(=O)O)CC3)nc(-c3ccccc3)c2c1 ?
KLK7 zymogen act: 2.5; PLC-beta3 inh: inactive; NRP1-CendR mod: -0.5; Tn6 DDE FP: -4.7; Tn7 DDE FP: 4.1; PLC-gamma1 inh: -408.4

What do the screens show for `COc1ccc(C(=O)COC(=O)/C=C/c2ccccc2)cc1`?
KLK7 zymogen act: -0.1; PLC-beta3 inh: -8.6; NRP1-CendR mod: 3.8; Tn6 DDE FP: 0.8; Tn7 DDE FP: 11.0; PLC-gamma1 inh: 0.6

How did Cc1cc2ncc(S(=O)(=O)c3ccccc3)c(N)n2n1 do in these assays?
KLK7 zymogen act: -0.2; PLC-beta3 inh: -7.7; NRP1-CendR mod: -2.6; Tn6 DDE FP: 0.2; Tn7 DDE FP: 5.0; PLC-gamma1 inh: 1.7

How did COC(=O)c1c(N)n(CCCN2CCOCC2)c2nc3ccccc3nc12 do in these assays?
KLK7 zymogen act: 43.4*; PLC-beta3 inh: inactive; NRP1-CendR mod: -2.4; Tn6 DDE FP: -2.7; Tn7 DDE FP: 6.6; PLC-gamma1 inh: inactive; KLK7 act conf: 75.0*; EDANS-DABCYL int: 80.3*

Results for CN(C(=O)c1cc2c(=O)n3ccccc3nc2n1C)C1CCCCC1 ?
KLK7 zymogen act: 68.8*; PLC-beta3 inh: inactive; NRP1-CendR mod: 3.3; Tn6 DDE FP: -7.9; Tn7 DDE FP: -5.4; PLC-gamma1 inh: inactive; KLK7 act conf: 73.6*; EDANS-DABCYL int: 80.6*

How did O=C(Nc1cccc2ccccc12)c1ccc(F)cc1 do in these assays?
KLK7 zymogen act: -0.4; PLC-beta3 inh: 0.0; NRP1-CendR mod: -10.3; Tn6 DDE FP: 7.1; Tn7 DDE FP: 5.2; PLC-gamma1 inh: -1.0

Results for COc1ccc(S[C@]2(C(=O)NC3CC3)CC(=O)N[C@@H]2c2ccc(OC)cc2)cc1 ?
KLK7 zymogen act: 0.5; PLC-beta3 inh: -2.0; Tn6 DDE FP: 4.2; Tn7 DDE FP: 0.8; PLC-gamma1 inh: 0.4

How did COc1ccc(NC(=O)COc2ccc(/C=N/O)cc2OC)cc1 do in these assays?
KLK7 zymogen act: 0.1; PLC-beta3 inh: -5.5; NRP1-CendR mod: -5.9; Tn6 DDE FP: -7.1; Tn7 DDE FP: 8.8; PLC-gamma1 inh: -0.3

Results for COc1cccc(N2CCN(CC(=O)NCc3ccc(F)cc3)CC2)c1 ?
KLK7 zymogen act: -0.1; PLC-beta3 inh: 4.5; Tn6 DDE FP: -2.7; Tn7 DDE FP: -4.9; PLC-gamma1 inh: -0.2

How did CCN(CC(=O)Nc1ccc(NC(C)=O)cc1)C(=O)C1CC(=O)N(CCc2ccc(OC)c(OC)c2)C1 (stereo unspecified) do in these assays?
KLK7 zymogen act: 0.1; PLC-beta3 inh: -5.5; NRP1-CendR mod: 1.1; Tn6 DDE FP: 1.3; Tn7 DDE FP: 5.5; PLC-gamma1 inh: 2.1

How did Cc1cccn2c(=O)c3cc(C(=O)N4c5ccccc5CC4C)n(C)c3nc12 (stereo unspecified) do in these assays?
KLK7 zymogen act: -0.8; PLC-beta3 inh: -19.2; NRP1-CendR mod: -3.4; Tn6 DDE FP: -0.7; Tn7 DDE FP: 2.8; PLC-gamma1 inh: -11.3

Results for Cc1cc(C(=O)NNC(=S)NCC(C)C)no1 ?
KLK7 zymogen act: -0.4; PLC-beta3 inh: 5.8; NRP1-CendR mod: -5.4; Tn6 DDE FP: 6.2; Tn7 DDE FP: -1.0; PLC-gamma1 inh: 3.9

Results for C[C@H]1C2CC(OC(=O)Nc3ccc(C(F)(F)F)cc3)C(C2)[C@H]2CCCCN21 (stereo partly specified) ?
KLK7 zymogen act: 0.3; PLC-beta3 inh: 2.0; Tn6 DDE FP: -0.4; Tn7 DDE FP: 4.4; PLC-gamma1 inh: 6.4

Results for CCOC(=O)C1CCCN(C(=O)C2CCC(CNS(=O)(=O)c3ccc(NC(C)=O)cc3)CC2)C1 (stereo unspecified) ?
KLK7 zymogen act: 1.0; PLC-beta3 inh: 3.6; NRP1-CendR mod: -15.4; Tn6 DDE FP: -1.2; Tn7 DDE FP: -1.8; PLC-gamma1 inh: 3.4

How did CC(=O)c1ccc(-c2cc(C(C)=O)c3n(c2=O)CCC3)cc1 do in these assays?
KLK7 zymogen act: 44.1*; PLC-beta3 inh: inactive; Tn6 DDE FP: -8.9; Tn7 DDE FP: 4.3; PLC-gamma1 inh: inactive; KLK7 act conf: 61.4*; EDANS-DABCYL int: 74.4*

What do the screens show for `Cc1ccccc1NC(=O)CCCNC(=O)c1ccc(Cl)cc1`?
KLK7 zymogen act: -0.8; PLC-beta3 inh: -0.5; NRP1-CendR mod: -1.7; Tn6 DDE FP: -1.6; Tn7 DDE FP: -2.9; PLC-gamma1 inh: 1.8
